# Laboratory results published in ChEMBL document CHEMBL4689842, “EUbOPEN Chemogenomics Library wave 1” (2021).
# Columns and labels:
# U2OS = assay: Multiplex assay against U2OS; format: toxicity, cell-based; details: human
# Summary of the method: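 Hoechst33342, BioTracker Green Microtubule Cytoskeleton Dye, MitoTracker Red and Annexin V Alexa Fluor 680 were added to live cells at seeding, and imaging on a CQ1 microscope at 37°C and 5% CO2 followed compound addition. Gating by CellPathfinder machine learning separated cells into Hoechst high-intensity objects or normal cells, then normal cells into healthy, pyknosed or fragmented nuclei, then pyknosed cells into mitotic or apoptotic. Per cents of healthy-nucleus cells are reported for the tubulin, mitochondrial-mass and membrane-permeability phenotypes.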
# HEK-293T = assay: Incucyte cell viability with HEK293T; format: toxicity, cell-based; details: human, 10 µM, compound concentration 10 uM; further: filed as whole numbers so only -1 and 0 and 1 occur
# [1] = 12 h, 1 µM, compound concentration 1 uM, replicate 1
# [2] = 12 h, 1 µM, compound concentration 1 uM, replicate 2
# [3] = 12 h, 10 µM, compound concentration 10 uM, replicate 1
# [4] = 12 h, 10 µM, compound concentration 10 uM, replicate 2
# [5] = 24 h, 1 µM, compound concentration 1 uM, replicate 1
# [6] = 24 h, 1 µM, compound concentration 1 uM, replicate 2
# [7] = 24 h, 10 µM, compound concentration 10 uM, replicate 1
# [8] = 24 h, 10 µM, compound concentration 10 uM, replicate 2
# [9] = 48 h, 1 µM, compound concentration 1 uM, replicate 1
# [10] = 48 h, 1 µM, compound concentration 1 uM, replicate 2
# [11] = 48 h, 10 µM, compound concentration 10 uM, replicate 1
# [12] = 48 h, 10 µM, compound concentration 10 uM, replicate 2
compound,measurement,setting,value
CCn1c(-c2nonc2N)nc2cnc(Oc3cccc(NC(=O)c4ccc(OCCN5CCOCC5)cc4)c3)cc21 [GSK-269962A],Population Apoptotic (%),U2OS; [1],43%
same,Population Fragmented Nuclei (%),U2OS; [1],14%
same,Population Healthy Nuclei (%),U2OS; [1],64%
same,Population Hoechst High Intensity Objects (%),U2OS; [1],12%
same,Population Membrane Permeable-Phenotype (%),U2OS; [1],13%
same,Population Mitochondria Different-Phenotype (%),U2OS; [1],17%
same,Population Mitotic Cells (%),U2OS; [1],56%
same,Population Normal (%),U2OS; [1],87%
same,Population Pyknosed Nuclei (%),U2OS; [1],21%
same,Population Tubulin-Different-Phenotype (%),U2OS; [1],13%
same,Total Cell Count,U2OS; [1],156
same,Population Apoptotic (%),U2OS; [2],20%
same,Population Fragmented Nuclei (%),U2OS; [2],20%
same,Population Healthy Nuclei (%),U2OS; [2],72%
same,Population Hoechst High Intensity Objects (%),U2OS; [2],2%
same,Population Membrane Permeable-Phenotype (%),U2OS; [2],14%
same,Population Mitochondria Different-Phenotype (%),U2OS; [2],16%
same,Population Mitotic Cells (%),U2OS; [2],80%
same,Population Normal (%),U2OS; [2],97%
same,Population Pyknosed Nuclei (%),U2OS; [2],7%
same,Population Tubulin-Different-Phenotype (%),U2OS; [2],14%
same,Total Cell Count,U2OS; [2],45
same,Population Apoptotic (%),U2OS; [3],50%
same,Population Fragmented Nuclei (%),U2OS; [3],15%
same,Population Healthy Nuclei (%),U2OS; [3],53%
same,Population Hoechst High Intensity Objects (%),U2OS; [3],10%
same,Population Membrane Permeable-Phenotype (%),U2OS; [3],36%
same,Population Mitochondria Different-Phenotype (%),U2OS; [3],94%
same,Population Mitotic Cells (%),U2OS; [3],49%
same,Population Normal (%),U2OS; [3],90%
same,Population Pyknosed Nuclei (%),U2OS; [3],30%
same,Total Cell Count,U2OS; [3],121
same,Population Apoptotic (%),U2OS; [4],31%
same,Population Fragmented Nuclei (%),U2OS; [4],20%
same,Population Healthy Nuclei (%),U2OS; [4],57%
same,Population Hoechst High Intensity Objects (%),U2OS; [4],7%
same,Population Membrane Permeable-Phenotype (%),U2OS; [4],45%
same,Population Mitochondria Different-Phenotype (%),U2OS; [4],97%
same,Population Mitotic Cells (%),U2OS; [4],68%
same,Population Normal (%),U2OS; [4],92%
same,Population Pyknosed Nuclei (%),U2OS; [4],22%
same,Population Tubulin-Different-Phenotype (%),U2OS; [4],100%
same,Total Cell Count,U2OS; [4],71
same,Population Apoptotic (%),U2OS; [5],43%
same,Population Fragmented Nuclei (%),U2OS; [5],10%
same,Population Healthy Nuclei (%),U2OS; [5],71%
same,Population Hoechst High Intensity Objects (%),U2OS; [5],7%
same,Population Membrane Permeable-Phenotype (%),U2OS; [5],6%
same,Population Mitochondria Different-Phenotype (%),U2OS; [5],18%
same,Population Mitotic Cells (%),U2OS; [5],56%
same,Population Normal (%),U2OS; [5],92%
same,Population Pyknosed Nuclei (%),U2OS; [5],17%
same,Population Tubulin-Different-Phenotype (%),U2OS; [5],8%
same,Total Cell Count,U2OS; [5],174
same,Population Apoptotic (%),U2OS; [6],75%
same,Population Fragmented Nuclei (%),U2OS; [6],11%
same,Population Healthy Nuclei (%),U2OS; [6],77%
same,Population Hoechst High Intensity Objects (%),U2OS; [6],2%
same,Population Membrane Permeable-Phenotype (%),U2OS; [6],1%
same,Population Mitochondria Different-Phenotype (%),U2OS; [6],10%
same,Population Mitotic Cells (%),U2OS; [6],25%
same,Population Normal (%),U2OS; [6],97%
same,Population Pyknosed Nuclei (%),U2OS; [6],11%
same,Population Tubulin-Different-Phenotype (%),U2OS; [6],14%
same,Total Cell Count,U2OS; [6],59
same,Population Apoptotic (%),U2OS; [7],70%
same,Population Fragmented Nuclei (%),U2OS; [7],13%
same,Population Healthy Nuclei (%),U2OS; [7],55%
same,Population Hoechst High Intensity Objects (%),U2OS; [7],9%
same,Population Membrane Permeable-Phenotype (%),U2OS; [7],52%
same,Population Mitochondria Different-Phenotype (%),U2OS; [7],98%
same,Population Mitotic Cells (%),U2OS; [7],29%
same,Population Normal (%),U2OS; [7],90%
same,Population Pyknosed Nuclei (%),U2OS; [7],30%
same,Total Cell Count,U2OS; [7],138
same,Population Apoptotic (%),U2OS; [8],53%
same,Population Fragmented Nuclei (%),U2OS; [8],30%
same,Population Healthy Nuclei (%),U2OS; [8],52%
same,Population Hoechst High Intensity Objects (%),U2OS; [8],5%
same,Population Membrane Permeable-Phenotype (%),U2OS; [8],67%
same,Population Mitochondria Different-Phenotype (%),U2OS; [8],97%
same,Population Mitotic Cells (%),U2OS; [8],46%
same,Population Normal (%),U2OS; [8],94%
same,Population Pyknosed Nuclei (%),U2OS; [8],17%
same,Population Tubulin-Different-Phenotype (%),U2OS; [8],100%
same,Total Cell Count,U2OS; [8],73
same,Population Apoptotic (%),U2OS; [9],48%
same,Population Fragmented Nuclei (%),U2OS; [9],14%
same,Population Healthy Nuclei (%),U2OS; [9],70%
same,Population Hoechst High Intensity Objects (%),U2OS; [9],4%
same,Population Membrane Permeable-Phenotype (%),U2OS; [9],7%
same,Population Mitochondria Different-Phenotype (%),U2OS; [9],22%
same,Population Mitotic Cells (%),U2OS; [9],52%
same,Population Normal (%),U2OS; [9],95%
same,Population Pyknosed Nuclei (%),U2OS; [9],15%
same,Population Tubulin-Different-Phenotype (%),U2OS; [9],7%
same,Total Cell Count,U2OS; [9],230
same,Population Apoptotic (%),U2OS; [10],33%
same,Population Fragmented Nuclei (%),U2OS; [10],10%
same,Population Healthy Nuclei (%),U2OS; [10],81%
same,Population Hoechst High Intensity Objects (%),U2OS; [10],7%
same,Population Membrane Permeable-Phenotype (%),U2OS; [10],8%
same,Population Mitochondria Different-Phenotype (%),U2OS; [10],11%
same,Population Mitotic Cells (%),U2OS; [10],66%
same,Population Normal (%),U2OS; [10],92%
same,Population Pyknosed Nuclei (%),U2OS; [10],9%
same,Population Tubulin-Different-Phenotype (%),U2OS; [10],17%
same,Total Cell Count,U2OS; [10],82
same,Population Apoptotic (%),U2OS; [11],64%
same,Population Fragmented Nuclei (%),U2OS; [11],21%
same,Population Healthy Nuclei (%),U2OS; [11],43%
same,Population Hoechst High Intensity Objects (%),U2OS; [11],6%
same,Population Membrane Permeable-Phenotype (%),U2OS; [11],71%
same,Population Mitochondria Different-Phenotype (%),U2OS; [11],100%
same,Population Mitotic Cells (%),U2OS; [11],35%
same,Population Normal (%),U2OS; [11],93%
same,Population Pyknosed Nuclei (%),U2OS; [11],34%
same,Population Tubulin-Different-Phenotype (%),U2OS; [11],100%
same,Total Cell Count,U2OS; [11],169
same,Population Apoptotic (%),U2OS; [12],57%
same,Population Fragmented Nuclei (%),U2OS; [12],13%
same,Population Healthy Nuclei (%),U2OS; [12],59%
same,Population Hoechst High Intensity Objects (%),U2OS; [12],10%
same,Population Membrane Permeable-Phenotype (%),U2OS; [12],87%
same,Population Mitochondria Different-Phenotype (%),U2OS; [12],97%
same,Population Mitotic Cells (%),U2OS; [12],42%
same,Population Normal (%),U2OS; [12],89%
same,Population Pyknosed Nuclei (%),U2OS; [12],27%
same,Total Cell Count,U2OS; [12],108
same,Growth Rate,"HEK-293T; 0 h, replicate number 1, timepoint 0 hours",1
same,Growth Rate,"HEK-293T; 0 h, replicate number 2, timepoint 0 hours",0
same,Growth Rate,"HEK-293T; 6 h, replicate number 1, timepoint 6 hours",0
same,Growth Rate,"HEK-293T; 12 h, replicate number 1, timepoint 12 hours",0
same,Growth Rate,"HEK-293T; 18 h, replicate number 1, timepoint 18 hours",0
same,Growth Rate,"HEK-293T; 24 h, replicate number 1, timepoint 24 hours",0
